Test results from ChEMBL document CHEMBL1124650, “Structure-activity relationships among methoctramine-related polymethylene tetraamines. Chain-length and substituent effects on M-2 muscarinic receptor blocking activity” (J Med Chem, 1989).

Assays:
Details in all cases: read-out: pA2 (converted)
[1] = target: Muscarinic acetylcholine receptor M2 (Cavia porcellus); assay: Antagonist potency against muscarinic receptors was assed by antagonism of carbachol induced inhibition of electrically stimulated guinea pig atria
[2] = target: T1, Muscarinic acetylcholine receptor M3 (Cavia porcellus, UniProt Q8VH26); assay: (§1) Antagonist potency against carbachol induced contractions of isolated guinea pig ileum Muscarinic acetylcholine receptor; type: functional, tissue-based
T1 sequence (Q8VH26 whole entry): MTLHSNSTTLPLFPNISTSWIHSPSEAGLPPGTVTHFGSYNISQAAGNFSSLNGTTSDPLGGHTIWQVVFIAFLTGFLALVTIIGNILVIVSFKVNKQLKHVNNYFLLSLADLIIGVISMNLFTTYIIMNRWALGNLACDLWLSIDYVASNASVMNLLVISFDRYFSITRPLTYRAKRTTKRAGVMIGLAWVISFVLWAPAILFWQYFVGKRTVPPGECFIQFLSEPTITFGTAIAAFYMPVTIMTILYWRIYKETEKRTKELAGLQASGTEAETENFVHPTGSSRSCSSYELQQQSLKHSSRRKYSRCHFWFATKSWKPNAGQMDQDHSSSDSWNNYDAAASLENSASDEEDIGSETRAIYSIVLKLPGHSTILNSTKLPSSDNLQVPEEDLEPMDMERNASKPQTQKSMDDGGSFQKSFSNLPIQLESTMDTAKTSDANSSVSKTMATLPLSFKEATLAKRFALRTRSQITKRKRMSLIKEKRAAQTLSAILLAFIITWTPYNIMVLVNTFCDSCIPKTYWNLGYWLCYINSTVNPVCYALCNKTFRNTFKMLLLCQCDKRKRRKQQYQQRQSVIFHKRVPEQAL

[3] = target: Muscarinic acetylcholine receptor M2 (Cavia porcellus); assay: Antagonist potency against carbachol induced inhibition of electrically stimulated guinea pig atria Muscarinic acetylcholine receptor
[4] = target: T1, Muscarinic acetylcholine receptor M3; assay: as §1; type: functional, tissue-based; remark: listed apart in the source
Outline: (§2)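 Mounted in PSS at 37 °C with isotonic recording and 30 min equilibration. Carbachol curves (0.01-10 μM) were run at 30-min intervals, the second serving as control. A repeat curve followed 30 min antagonist incubation. pA2 came from Schild plots constrained to slope -1.0, using three antagonist concentrations each tested ≥5 times.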

[5] = target: Muscarinic acetylcholine receptor M2 (Cavia porcellus); assay: Antagonist potency against carbachol induced inhibition of electrically stimulated guinea pig atria Muscarinic acetylcholine receptor; remark: listed apart in the source
[6] = target: Muscarinic acetylcholine receptor M2 (Cavia porcellus); assay: as above; remark: listed apart in the source
[7] = target: T1, Muscarinic acetylcholine receptor M3; assay: Antagonist potency against carbachol induced contractions of isolated guinea pig ileum Muscarinic acetylcholine receptor; Inactive up to 10 uM; type: functional, tissue-based
Outline: as §2

Compound | Kb [3] [nM] | Kb [4] [nM] | also measured
COc1ccccc1CNCCCCCCN(C)CCCCCCCCN(C)CCCCCCNCc1ccccc1OC |  |  | Kb [1]: 10.2 nM; Kb [2]: 417 nM
Clc1ccccc1CNCCCCCCNCCCCCCCCNCCCCCCNCc1ccccc1Cl | 66.1 | 2820 | 
c1coc(CNCCCCCCNCCCCCCCCNCCCCCCNCc2ccco2)c1 |  | 851 | Kb [5]: 9.12 nM
c1ccc(CNCCCCCCNCCCCCCCCNCCCCCCNCc2ccccc2)cc1 | 83.2 | 2190 | 
Fc1ccc(CNCCCCCCNCCCCCCCCNCCCCCCNCc2ccc(F)cc2)cc1 | 129 | 2400 | 
O=[N+]([O-])c1ccc(CNCCCCCCNCCCCCCCCNCCCCCCNCc2ccc([N+](=O)[O-])cc2)cc1 | 95.5 | 1320 | 
COc1ccccc1CNCCCCCCNCCCCCCCCCCCCCCNCCCCCCNCc1ccccc1OC |  | 1410 | 
COc1ccccc1CNCCCCCCNCCCCCCCCCCCNCCCCCCNCc1ccccc1OC | 37.2 | 2290 | 
COc1ccccc1CN(C)CCCCCCNCCCCCCCCNCCCCCCN(C)Cc1ccccc1OC |  |  | Kb [1]: 166 nM; Kb [2]: > 10000 nM
Cc1ccc(CNCCCCCCNCCCCCCCCNCCCCCCNCc2ccc(C)cc2)cc1 | 166 | 2340 | 
Clc1cccc(CNCCCCCCNCCCCCCCCNCCCCCCNCc2cccc(Cl)c2)c1 |  | 2290 | Kb [6]: 186 nM
Cc1ccccc1CNCCCCCCNCCCCCCCCNCCCCCCNCc1ccccc1C | 58.9 | 2000 | 
COc1ccccc1CNCCCCCNCCCCCCCCNCCCCCNCc1ccccc1OC | 162 | 2450 | 
COc1ccccc1CNCCCCCCNCCCCCCCCCCCCCNCCCCCCNCc1ccccc1OC | 95.5 | 1230 | 
CSc1ccccc1CNCCCCCCNCCCCCCCCNCCCCCCNCc1ccccc1SC | 26.9 | 589 | 
c1cncc(CNCCCCCCNCCCCCCCCNCCCCCCNCc2cccnc2)c1 |  |  | Kb [1]: 288 nM; Kb [2]: 4900 nM
c1ccc(CNCCCCCCNCCCCCCCCNCCCCCCNCc2ccccn2)nc1 |  |  | Kb [1]: 53.7 nM; Kb [2]: 3310 nM
Clc1ccc(CNCCCCCCNCCCCCCCCNCCCCCCNCc2ccc(Cl)cc2)cc1 | 178 | 2340 | 
COc1ccc(CNCCCCCCNCCCCCCCCNCCCCCCNCc2ccc(OC)cc2)cc1 | 141 | 2750 | 
Cc1ccc(CNCCCCCCNCCCCCCCCNCCCCCCNCc2ccc(C)o2)o1 |  |  | Kb [1]: 8.91 nM; Kb [2]: 708 nM
COc1ccccc1CN(C)CCCCCCN(C)CCCCCCCCN(C)CCCCCCN(C)Cc1ccccc1OC |  |  | Kb [7]: > 10000 nM; Kb [1]: 162 nM
COc1ccccc1CNCCCCCCCNCCCCCCCCNCCCCCCCNCc1ccccc1OC | 27.5 | 646 | 
COc1cccc(CNCCCCCCNCCCCCCCCNCCCCCCNCc2cccc(OC)c2)c1 | 151 | 3890 | 
COc1ccccc1CNCCCCCCNCCCCCCCCNCCCCCCNCc1ccccc1OC [METHOCTRAMINE] |  | 832 | 
